Test [1] has as its system Ca^2+- and ATP-sensitive nonselective cation channels (CA-NSCs). In words: Excised inside-out patch recording of CA-NSC channel gating. It is filed as biochemical, rat. Conditions: for Inhibition of Po / effect on gating (in words): cytosolic exposure, Fig. 3 A; for Prevention of inhibition by concomitantly added ATP (in words): Fig. 3 B, 100 μM ATP for PI(4,5)P2.
For test [2] the test system is unchanged. It is filed as biochemical, rat. Conditions: for Effect on the i([DV]) dose response curve (in words): 1 mM nucleotide. The procedure, abridged: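 Inside-out patches from rat brain capillary endothelial cells, cultured 5–6 d, at 25°C. Pipette: 140 mM NaCl, 30 μM benzamil, pH 7.4. Bath: 140 mM KCl or NMDG-Cl, pH 7.1, plus 1 mM CaCl2. i(V) is recorded ± 70 μM DV. KCl data get linear fits; NMDG data get GHK fits with asymptotic negative-potential slope. Currents at −40 mV ± 1 mM nucleotide are normalized to in-patch control and Hill-fitted.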

Test [3] shares this test system. The experiment in a line: Ensemble fitting of kinetic binding models to the dose response curves. It is filed as biochemical, rat. To be noted: noncompetitive model with allosteric destabilization, one subunit. The procedure, abridged: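 Custom software ensemble-fits the two-ligand extensions of a reversible-binding scheme to 18 normalized dose response curves (Po, opening and closing rates) from inside-out patches. Error function is summed squared differences between predicted and measured values. Open-state Kds are constrained by microscopic reversibility. Unliganded opening rate is fixed at its average (−40 mV, 1 mM cytosolic Ca2+).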

A further test relates to TrpM4b. To be noted: ref Nilius et al., 2004, cited from earlier work.
Test [4] relates to CA-NSC channels present in astrocytes. Conditions: ref Chen et al., 2003; cited from earlier work.
For another test, the system named is TrpM2. Conditions: cytosolic, ref Perraud et al., 2001, Sano et al.; cited from earlier work.
Where [5] appears, read: read-out: K1/2 for inhibition of opening rate, 1 mM Ca2+ i, Vm −40 mV, no DV, Hill fit, deactivated channels.

Where two headings read alike, the source gives them in different places.

For `[O]=[V]([O-])([O-])[O-]` [orthovanadate], in test [1] (1-mM vanadate solution, 1 mM Ca2+ i), the “Effect of vanadate solution on CA-NSC gating (in words)” value is “robust stimulation of channel gating to a Po close to unity”. In addition, the “Increase in single-channel current size” value in test [2] (1-mM orthovanadate solution (untreated, contains trace DV)) was approximately 30%.
`Nc1ncnc2c1ncn2[C@@H]1O[C@H](COP(=O)(O)OP(=O)(O)NP(=O)(O)O)[C@@H](O)[C@H]1O` [AMPPNP]: the “Inhibition of Po / effect on gating (in words)” value (“Inhibition of Po / effect” below) in test [1] (1 mM Ca2+ i, −40 mV) is on record as “effectively inhibited”.
Consider `O=C[C@H](O)[C@H](O)[C@H](O)COP(=O)(O)O` [ribose-5P], for which the “Prevention of inhibition by concomitantly added ATP (in words)” value (“Prevention of inhibition” for short) in test [1] was “none”. Further, the “Inhibition of Po / effect” value in test [1] (1 mM Ca2+ i, −40 mV) is given as “failed to inhibit channel activity”.
For `Nc1ncnc2c1ncn2[C@@H]1O[C@H](CO)[C@@H](O)[C@H]1O` [Ado, adenosine] the same measures were “none” and “inhibited only at high concentrations”.
For “phosphatidyl inositol 4,5-bisphosphate [PI(4,5)P2]”, the “Inhibition of Po / effect” value in test [1] (1 mM Ca2+ i, −40 mV) is “affected neither CA-NSC gating”.
Consider `O=P(O)(O)OP(=O)(O)O` [pyrophosphate], for which the Inhibition (commonly the percentage by which the read-out fell short of the control) in test [1] (2 mM, n = 4) turned out to be 92 ± 2%.
In the case of `Nc1ncnc2c1ncn2[C@@H]1O[C@H](COP(=O)(O)OP(=O)(O)O)[C@@H](O)[C@H]1O` [ADP], in test [1] (setting [5]), the IC50 stood at 4.3 ± 0.5 µM. For the same molecule, the “Increase of K1/2 for inhibition of Po caused by DV” value in test [1] (~1.6 μM DV vs no DV) is approximately 20 ×. The “Effect on the i([DV]) dose response curve (in words)” value in test [2] is on record as “not altered”. Also, the “Predicted decrease in nucleotide affinity brought upon by DV binding” value (shortened to “Predicted decrease”) in test [3] was ~10^5 fold. Also, the “Inhibition of TrpM4b (in words)” value in the test with TrpM4b was “the most potent inhibitor”. In addition, the “Nucleotide sensitivity of astrocyte CA-NSC channels (in words)” value (“Nucleotide sensitivity” below) in test [4] is reported as “insensitive”.
In the case of `O=P(O)(O)O` [Pi, Inorganic phosphate], the “Prevention of inhibition” value in test [1] is given as “none”. The “Inhibition of Po / effect” value in test [1] (1 mM Ca2+ i, −40 mV) is “had little effect”.
For `NC(=O)c1ccc[n+]([C@@H]2O[C@H](COP(=O)([O-])OP(=O)(O)OC[C@H]3O[C@@H](n4cnc5c(N)ncnc54)[C@H](OP(=O)(O)O)[C@@H]3O)[C@@H](O)[C@H]2O)c1` [NADP^+], in test [1] (1 mM Ca2+ i, −40 mV), the “Inhibition of Po / effect” value is on record as “inhibited to a variable extent”.
Consider `N=c1c2ncn3c2ncn1[C@@H]1O[C@H](COP(=O)(O)OP(=O)(O)OC[C@H]2O[C@@H]3[C@H](O)[C@@H]2O)[C@@H](O)[C@H]1O` [cADP-ribose], for which, in test [1], the “Prevention of inhibition” value is “none”. Further, in test [1] (1 mM Ca2+ i, −40 mV), the “Inhibition of Po / effect” value is listed as “failed to inhibit channel activity”.
Take `NC(=O)C1=CN([C@@H]2O[C@H](COP(=O)(O)OP(=O)(O)OC[C@H]3O[C@@H](n4cnc5c(N)ncnc54)[C@H](OP(=O)(O)O)[C@@H]3O)[C@@H](O)[C@H]2O)C=CC1` [NADPH]: the “Inhibition of Po / effect” value in test [1] (1 mM Ca2+ i, −40 mV) was “inhibited to a variable extent”.
Turning to `Nc1ncnc2c1ncn2[C@@H]1O[C@H](COP(=O)(O)OP(=O)(O)OC[C@H]2OC(O)[C@H](O)[C@@H]2O)[C@@H](O)[C@H]1O` (stereo partly drawn) [ADP-ribose], the “Inhibition of Po / effect” value in test [1] (1 mM Ca2+ i, −40 mV) was “inhibited to a variable extent”. Also, in the test with TrpM2, the “Effect on TrpM2 (in words)” value was “activated”.
`O=P(O)(O)OC[C@H]1O[C@H](OP(=O)(O)OP(=O)(O)O)[C@H](O)[C@@H]1O` [PRPP, phospho-ribosyl-PP]: the “Prevention of inhibition” value in test [1] is listed as “none”. Also, the “Inhibition of Po / effect” value in test [1] (1 mM Ca2+ i, −40 mV) is “failed to inhibit channel activity”.
Regarding `Nc1ncnc2c1ncn2[C@@H]1O[C@H](COP(=O)(O)O)[C@@H](O)[C@H]1O` [AMP], in test [1] (1 mM AMP in the presence of ~8 μM DV), the Po is approximately 0.25. For the same molecule, the IC50 in test [1] (setting [5]) worked out at 1.1 ± 0.2 µM. Further, the “Increase of K1/2 for inhibition of Po caused by DV” value in test [1] (~8 μM DV vs no DV) is reported as approximately 90 ×. In test [2], the “Effect on the i([DV]) dose response curve (in words)” value is on record as “not altered”. For the same molecule, the “Predicted decrease” value in test [3] is reported as ~10^3 fold. Also, in test [4], the “Nucleotide sensitivity” value is on record as “insensitive”.
For `Nc1ncnc2c1ncn2[C@@H]1O[C@H](COP(=O)(O)OP(=O)(O)OP(=O)(O)O)[C@@H](O)[C@H]1O` [ATP], the “Increase of K1/2 for inhibition of Po” value in test [1] (10 mM vs 1 mM Ca2+ i) is given as approximately 3 fold. The “Opening rate (normalized)” value in test [1] ((b) 10 μM total ATP, 1 mM free Ca2+, 2 mM free Mg2+) is 0.62 ± 0.12 (n = 3); in test [1] ((c) 10 μM total ATP, 10 mM free Ca2+, 2.01 mM free Mg2+), 0.61 ± 0.10 (n = 4); in test [1] ((d) 100 μM total ATP, 1 mM free Ca2+, 0.184 mM free Mg2+), 0.094 ± 0.043 (n = 6); in test [1] ((e) 100 μM total ATP, 1 mM free Ca2+, 2.03 mM free Mg2+), 0.10 ± 0.03 (n = 14); in test [1] ((f) 100 μM total ATP, 1 mM free Ca2+, 9.91 mM free Mg2+) it was 0.16 ± 0.06 (n = 6). Also, the IC50 was 7.3 ± 1 µM in test [1] (read-out: K1/2 for inhibition of Po, 1 mM Ca2+ i, −80 mV); 52 ± 6 µM in test [1] (read-out: K1/2 for inhibition of Po, 10 mM Ca2+ i, −40 mV); 34 ± 3 µM in test [1] (read-out: K1/2 for inhibition of Po, freshly excised (~10 s) channels in 100 μM Ca2+, −40 mV, tentative analysis); 11 ± 2 µM in test [1] (setting [5]); 8.4 ± 2 µM in test [1] (read-out: K1/2 for inhibition of opening rate, 1 mM Ca2+ i, −80 mV); 14 ± 5 µM in test [1] (read-out: K1/2 for inhibition of opening rate, 10 mM Ca2+ i, −40 mV). Further, in test [1] (read-out: K1/2 for inhibition of opening rate, freshly excised (~10 s) channels in 100 μM Ca2+, −40 mV, tentative analysis), the IC50 came out at 15 ± 2 µM. The “Increase of K1/2 for inhibition of Po caused by DV” value in test [1] (~1.6 μM DV vs no DV) is recorded as approximately 40 ×. The “Decrease of K1/2 for inhibition of Po” value in test [1] (−80 mV vs −40 mV) is “≈ 2 fold”. For the same molecule, the “Effect on the i([DV]) dose response curve (in words)” value in test [2] is on record as “not altered”. Besides, in test [3], the “Predicted decrease” value is reported as approximately 200 fold. The “Fraction of TrpM4b current insensitive to nucleotide” value in the test on TrpM4b (even millimolar [ATP]) is reported as approximately 20%. In addition, in test [4], the “Nucleotide sensitivity” value is reported as “inhibited”.
As to `Nc1nc2c(ncn2[C@@H]2O[C@@H]3COP(=O)(O)O[C@H]3[C@H]2O)c(=O)[nH]1` [cGMP], the “Prevention of inhibition” value in test [1] was “none”. Also, the “Inhibition of Po / effect” value in test [1] (1 mM Ca2+ i, −40 mV) was “failed to affect gating”.
Regarding `Nc1nc2c(ncn2[C@@H]2O[C@H](COP(=O)(O)OP(=O)(O)OP(=O)(O)O)[C@@H](O)[C@H]2O)c(=O)[nH]1` [GTP], the “Inhibition of Po / effect” value in test [1] (1 mM Ca2+ i, −40 mV) is “compatible with inhibition”. In addition, the “Inhibition of TrpM4b (in words)” value in the test on TrpM4b is “poor inhibitors”.
Turning to `O=c1ccn([C@@H]2O[C@H](COP(=O)(O)OP(=O)(O)OP(=O)(O)O)[C@@H](O)[C@H]2O)c(=O)[nH]1` [UTP], the “Inhibition of Po / effect” value in test [1] (1 mM Ca2+ i, −40 mV) was “compatible with inhibition”. Also, in the test on TrpM4b, the “Inhibition of TrpM4b (in words)” value is on record as “poor inhibitors”.
With `NC(=O)c1ccc[n+]([C@@H]2O[C@H](COP(=O)([O-])OP(=O)(O)OC[C@H]3O[C@@H](n4cnc5c(N)ncnc54)[C@H](O)[C@@H]3O)[C@@H](O)[C@H]2O)c1` [NAD^+], the “Inhibition of Po / effect” value in test [1] (1 mM Ca2+ i, −40 mV) was “inhibited to a variable extent”. The “Effect on TrpM2 (in words)” value with TrpM2 is given as “activated”.
Take `Nc1ncnc2c1ncn2[C@@H]1O[C@H](COP(=O)(O)OP(=O)(O)OC[C@H]2O[C@@H]([n+]3cccc(C(=O)O)c3)[C@H](O)[C@@H]2O)[C@@H](O)[C@H]1OP(=O)(O)O` [NAADP]: the “Inhibition of Po / effect” value in test [1] (1 mM Ca2+ i, −40 mV) is listed as “inhibited to a variable extent”.
Same read-out and setting: for `NC(=O)C1=CN([C@@H]2O[C@H](COP(=O)(O)OP(=O)(O)OC[C@H]3O[C@@H](n4cnc5c(N)ncnc54)[C@H](O)[C@@H]3O)[C@@H](O)[C@H]2O)C=CC1` [NADH] the value was “inhibited to a variable extent”.

(Values after paper PMC2234573 (The Journal of General Physiology, 2004).)
